pIC50: −log10 of the molar value. A value given as a limit tells only on which side of the number the result lay.

For test [1], the system named is KB. Description: Antiproliferative activity against human KB cells after 72 hrs by methylene blue staining. In kind it is functional, cell-based. The essentials: (§1)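 Log-phase cells kept in RPMI-1640 with 5% fetal bovine serum, seeded at 5000 cells/mL/well, then exposed to a range of drug concentrations for 72 h. Growth read by methylene blue dye assay. IC50, the concentration giving 50% growth inhibition relative to untreated control, derived graphically. Doxorubicin served as positive control.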

The test system of test [2] is NCI-H460. Description: Antiproliferative activity against human H460 cells after 72 hrs by methylene blue staining. It counts as functional, cell-based. The conditions noted are these: NCI-H460, 72 h. The essentials: as §1
For test [3], the system named is MKN-45. The test is described as follows: Antiproliferative activity against human MKN45 cells after 72 hrs by methylene blue staining. The following applies: MKN-45, 72 h. It counts as functional, cell-based. The essentials:
as §1

In test [4] the target is Histone deacetylase. The test is described as follows: Inhibition of human HDAC after 30 mins. It counts as protein assay.

For the molecule `O=C(On1nnc2ccccc21)c1ccccc1`, the pIC50 (commonly the negative decadic logarithm of the IC50, by convention in mol/L) in test [1] is 6.98; in test [2], 6.71; in test [3], 7.01.
In the same order, the values of `COc1ccc2nnn(OC(=O)c3ccccc3)c2c1` are 6.68, 6.53 and 6.69.
With `COc1cccc2c1C(=O)c1c(O)c3c(c(O)c1C2=O)C[C@@](O)(C(=O)CO)C[C@@H]3O[C@H]1C[C@H](N)[C@H](O)[C@H](C)O1` [DOXORUBICIN], the pIC50 in test [1] was 9.64; in test [2], 9.42.
Consider `COc1cc(C(=O)On2nnc3ccccc32)cc(OC)c1OC`, for which the pIC50 in test [1] is 8.92; in test [2] it was 8.62; in test [3], 8.82. For the same molecule, the IC50 (commonly the concentration needed to halve the response being measured) in test [4] stood at 9400 nM.
For `O=C(On1nnc2ccccc21)c1cc(O)c(O)c(O)c1`, in that order: 7.74, 7.39, 7.77 and > 100000 nM.
Take `O=C(c1cc(O)cc(O)c1)n1nnc2ccccc21`: the values for the pIC50 in test [1], in test [2] and in test [3] were 6.24, 6.25 and 6.28, respectively.
For `COc1cc(OC)cc(C(=O)n2nnc3ccccc32)c1`, in that order: 6.36, 6.31 and 6.38.
For `COc1ccc2nnn(OC(=O)c3ccc(O)cc3)c2c1`, in that order: 6.83, 6.67 and 6.74.
Take `O=C(c1cc(O)c(O)c(O)c1)n1nnc2ccccc21`: the pIC50 in test [1] was 6.41; in test [2], 6.48; in test [3], 6.48.
In the case of `COc1ccc2nnn(OC(=O)c3cc(O)c(O)c(O)c3)c2c1`, the pIC50 in test [1] was 7.09; in test [2] it was 6.93; in test [3], 7.44.
Regarding `COc1ccc(C(=O)n2nnc3ccccc32)cc1`, the pIC50 in test [1] was 6.30; in test [2], 6.18; in test [3], 6.30.
As to `O=C(On1nnc2ccccc21)c1cc(O)cc(O)c1`, the pIC50 is 7.17 in test [1], 7.28 in test [2] and 7.55 in test [3].
With `O=C(c1ccccc1)n1nnc2ccccc21`, the pIC50 is 6.18 in test [1], 6.12 in test [2] and 6.18 in test [3].
`O=C(On1nnc2ccccc21)c1ccc(O)cc1`: the pIC50 in test [1] was 7.06; in test [2], 7.01; in test [3], 7.31.
For the molecule `COc1cc(OC)cc(C(=O)On2nnc3ccc(OC)cc32)c1`, the pIC50 in test [1] was 7.46; in test [2], 7.10; in test [3], 7.44. This molecule had an IC50 in test [4] of 87500 nM.
In the case of `COc1ccc2nnn(OC(=O)c3cc(O)cc(O)c3)c2c1`, the pIC50 in test [1] was 6.82; in test [2], 6.71; in test [3] it was 7.03.
`COc1ccc2nnn(OC(=O)c3cc(OC)c(OC)c(OC)c3)c2c1`: the pIC50 in test [1] is 7.96; in test [2], 7.64; in test [3], 8.10. Also, the IC50 in test [4] was found to be 58100 nM.
As for `COc1ccc(C(=O)On2nnc3ccc(OC)cc32)cc1`, the results for the pIC50 in test [1], in test [2] and in test [3] were 7.01, 7.02 and 7.03, respectively.
With `COc1ccc(C(=O)On2nnc3ccccc32)cc1`, the pIC50 in test [1] was 7.37; in test [2] it was 7.28; in test [3], 7.41. For the same molecule, in test [4], the IC50 was found to be 73100 nM.
For `COc1cc(OC)cc(C(=O)On2nnc3ccccc32)c1`, in that order: 7.43, 7.38, 7.52 and 61100 nM.
As for `O=C(c1ccc(O)cc1)n1nnc2ccccc21`, the pIC50 in test [1] was 6.24; in test [2], 6.18; in test [3] it was 6.41.
In the case of `COc1cc(C(=O)n2nnc3ccccc32)cc(OC)c1OC`, the pIC50 in test [1] was 6.54; in test [2] it was 6.32; in test [3], 6.56.

(Values after ChEMBL document CHEMBL1287780, “Discovery of 1H-benzo[d][1,2,3]triazol-1-yl 3,4,5-trimethoxybenzoate as a potential antiproliferative agent by inhibiting histone deacetylase” (Bioorg Med Chem, 2010).)
